An excerpt weighted towards active compounds, which were near 3% of everything screened.
TRPC6 activator: activators of mouse TRPC6 channel. Q61143. B-score at 10 µM. 310,000 tested, 0.13% active. HEK293-TRPC6 membrane potential dye fluorescence; active compounds read high;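 active = B-score of the integrated fluorescence ratio above library mean plus 3 SD, and starting fluorescence ratio within library mean plus 5 SD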;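 note: higher score means more depolarization so channel activation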
Target sequence (Q61143 whole entry, looked up): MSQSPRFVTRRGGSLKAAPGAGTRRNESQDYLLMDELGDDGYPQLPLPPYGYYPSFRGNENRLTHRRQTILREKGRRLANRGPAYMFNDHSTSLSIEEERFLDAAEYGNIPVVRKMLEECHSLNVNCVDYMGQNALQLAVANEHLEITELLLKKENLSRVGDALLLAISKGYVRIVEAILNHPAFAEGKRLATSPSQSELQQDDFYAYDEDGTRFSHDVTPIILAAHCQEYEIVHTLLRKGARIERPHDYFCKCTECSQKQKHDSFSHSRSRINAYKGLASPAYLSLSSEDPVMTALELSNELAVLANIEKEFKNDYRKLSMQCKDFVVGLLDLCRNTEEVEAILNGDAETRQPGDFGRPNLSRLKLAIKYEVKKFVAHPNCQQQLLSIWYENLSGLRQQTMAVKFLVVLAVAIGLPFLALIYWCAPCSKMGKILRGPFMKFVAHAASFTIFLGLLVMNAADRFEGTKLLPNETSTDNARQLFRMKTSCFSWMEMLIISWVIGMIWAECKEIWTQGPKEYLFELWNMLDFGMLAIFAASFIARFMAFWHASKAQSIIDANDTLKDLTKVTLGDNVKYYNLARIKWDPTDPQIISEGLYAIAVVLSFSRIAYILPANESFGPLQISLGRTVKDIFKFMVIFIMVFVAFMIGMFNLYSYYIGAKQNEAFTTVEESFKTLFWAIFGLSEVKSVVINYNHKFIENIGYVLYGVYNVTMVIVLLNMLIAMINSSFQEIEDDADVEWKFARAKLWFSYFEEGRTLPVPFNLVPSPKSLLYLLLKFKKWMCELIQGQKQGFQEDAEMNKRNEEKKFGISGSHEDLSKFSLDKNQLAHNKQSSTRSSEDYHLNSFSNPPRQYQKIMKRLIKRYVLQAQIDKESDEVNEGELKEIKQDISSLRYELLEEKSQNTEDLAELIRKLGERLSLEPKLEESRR
Kir21 inh: blocks the mouse Kir2.1 inward-rectifier potassium channel; AID 1672; HEK293-Kir2.1, FluxOR thallium flux fluorescence; active compounds read low; B-score at 10 µM; P35561; 310,000 tested, 0.85% active;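 active = fluorescence ratio B-score at or below minus 3 SD of library scores, with starting-brightness B-score within 2 SD, cut at about -4.2 in these data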;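 note: channel flux triggered by added potassium and thallium sulfate stimulus; B-score of peak minus minimum fluorescence over baseline after thallium stimulus; more negative B-score means stronger Kir2.1 block with less thallium influx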
TRPC4 block: inhibitors of mouse TRPC4 channel | 300,000 tested, 0.39% active | Q9QUQ5 | B-score at 10 µM | AID 2247 | HEK293 TRPC4beta/mu-opioid, DAMGO-evoked Fluo4 calcium flux; active compounds read low;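 active = B-score over 3 SD under the library average, no early fluorescence shift, positive overall ratio signal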
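Assay system: TRPC4beta/mu-opioid receptor HEK293 cell line; compound dosing: single concentration per test compound; detection: Fluo4 Ca2+ flux fluorescence; evaluation: per-well B score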
TRPC4 potent: allosterically enhances the mouse TRPC4 cation channel; HEK293 TRPC4beta/mu-opioid, DAMGO EC20, Fluo-4 Ca2+ flux; active compounds read high; B-score at 10 µM; 310,000 tested, 0.42% active;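 active = B-score of calcium response area above 5 SD of library B-scores, with initial fluorescence ratio within 5 SD of library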;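 note: B-score of integrated fluorescence ratio over time as area under calcium response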
TRPC6 inhibitor: mouse TRPC6 channel inhibition; Q61143; HEK293-TRPC6, membrane potential dye, ACh-evoked depolarization; active compounds read low; B-score at 10 µM; 310,000 tested, 1.1% active; AID 2553;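 active = B-score under library mean minus 3 SD, initial fluorescence not abnormally high, positive integrated signal ratio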;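 note: B-score derived from integrated fluorescence ratio over the kinetic read; more negative B-score means stronger inhibition of depolarization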
TRPC4 agonist: TRPC4 (mouse) channel activation; Q9QUQ5; HEK293 TRPC4beta/mu-opioid, Fluo4 calcium fluorescence; active compounds read high; B-score at 10 µM; 310,000 tested, 0.49% active; AID 2237;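 active = B-score above 5 SD of library B-scores, and initial fluorescence ratio not above library mean plus 5 SD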;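 note: positive B-score marks a calcium rise read as TRPC4 activation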
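System: HEK293 cells stably co-expressing mouse TRPC4beta and mu-opioid receptor; Schedule: Fluo4 dye loading 45 min at room temperature, 110 s recording; Detection: Fluo4 fluorescence, kinetic; Evaluation: B-scored integrated calcium fluorescence ratio; Controls: buffer (low) and maximal DAMGO (high).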
HEK293 MPD ctr: checks TRPC6 modulator effects in parental HEK293 cells; shares compounds with TRPC6 inhibitor; membrane potential dye fluorescence; membrane potential signal change, % at 10 µM; 2,400 tested, 51% active;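 active = membrane potential signal moves up or down beyond 5 SD from buffer-only wells, on both duplicate plates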
HEK293 MPD ctr 2: second counter-screen for TRPC6 modulators: effect in parental HEK293 cells; shares compounds with TRPC6 inhibitor; membrane potential dye fluorescence; after compound, maximal acetylcholine stimulation; inhibition, % at 10 µM; 2,400 tested, 14% active; AID 488926;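 active = membrane potential signal drops by more than 5 SD from the mean control signal, in both duplicate plates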;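 note: plate controls were acetylcholine ECmax control wells for no effect and buffer only wells for full effect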
TRPC4 ctr mod: mouse TRPC4 off-target activity of TRPC6 modulators. percent change from control (negative = decrease, positive = increase), % at 10 µM. 2,400 tested, 69% active. shares compounds with TRPC6 inhibitor. HEK293 TRPC4/mu-opioid, membrane potential fluorescence;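 active = membrane potential signal moved up or down beyond 5 SD of buffer control wells, in both duplicate plates, actives on both sides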;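 note: plate controls were assay buffer wells for no effect and DAMGO maximal-effect wells for full effect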
TRPC4/MOR inh 2: mouse TRPC4 off-target activity of TRPC6 modulators, second screen; shares compounds with TRPC6 inhibitor; HEK293 TRPC4/mu-opioid, membrane potential dye fluorescence; stimulated with maximal-effect DAMGO; inhibition, % at 10 µM; 2,400 tested, 55% active;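 active = drop in membrane potential signal beyond 5 SD of the control wells in both duplicate plates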;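 note: TRPC4 counter screen for TRPC6 hits run under conditions tuned for TRPC6 not TRPC4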
TRPC6 block conf: confirmation of mouse TRPC6 inhibitors; shares compounds with TRPC6 inhibitor; HEK293-TRPC6, membrane potential dye, ACh-evoked depolarization; inhibition, % at 10 µM; 3,300 tested, 43% active; AID 488960;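 active = fluorescence ratio falls more than 5 SD below the full-stimulation control mean, in both duplicate runs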;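 note: integrated fluorescence ratio of peak minus minimum over baseline after agonist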
TRPC6 act confirm: mouse TRPC6 activator confirmation; AID 488961; shares compounds with TRPC6 inhibitor; HEK293-TRPC6 membrane potential dye fluorescence, FDSS; activation, % at 10 µM; 2,800 tested, 11% active;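 active = ratio signal rise beyond 5 SD above unstimulated control wells' mean, seen in both duplicate runs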;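 note: plate controls were buffer EC0 wells for no effect and acetylcholine ECmax response for full effect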
Numbers without * were called inactive; i = inactive; · = no result given.

SMILES	TRPC6 activator	Kir21 inh	TRPC4 block	TRPC4 potent	TRPC6 inhibitor	TRPC4 agonist	HEK293 MPD ctr	HEK293 MPD ctr 2	TRPC4 ctr mod	TRPC4/MOR inh 2	TRPC6 block conf	TRPC6 act confirm
CN(C)CCCN(C(=O)c1ccco1)c1nc2ccc(Br)cc2s1	i	-3.8	i	i	-8.1*	i	-120%*	i	-34%*	71%*	i	i
C=C(C)CCC(C)N1CCC(n2nccc2NC(=O)CCCc2ccccc2)CC1 (stereo not drawn)	i	-1.9	i	i	i	i	·	·	·	·	·	·
C=CCc1c(C)c(C#N)c2nc3ccccc3n2c1NCCN(C)C	i	-0.64	i	i	-5.4*	i	-116%*	i	-24%*	52%*	54%*	i
CC(=O)Nc1cccc(NC(=S)Nc2cccc(Cl)c2Cl)c1	i	0.23	i	i	i	i	·	·	·	·	·	·
Cc1ccc(S(=O)(=O)N2CCC(=O)N(CCOC(=O)Nc3cccc(Cl)c3)CC2)cc1	16*	0.43	i	i	-10*	i	i	i	i	i	108%*	160%*
CCCC(=O)NC(c1ccco1)c1cc(Cl)c2cccnc2c1O (stereo not drawn)	i	0.26	i	i	i	i	·	·	·	·	·	·
CC(C)c1ccc(N=C2N=C(N)c3ccccc32)cc1	i	-4.5*	i	i	-6.1*	i	i	i	-29%*	77%*	73%*	i
COc1ccc(C(=O)COC(=O)c2nn(C)cc2Cl)cc1	i	-1.4	i	i	i	i	·	·	·	·	·	·
Cc1ccccc1C(OCCN(C(C)C)C(C)C)c1ccccc1 (stereo not drawn)	i	-2.7	i	i	-5*	i	209%*	88%*	44%*	44%*	80%*	·
CC(=O)c1ccc(N2CCN(c3ccc(S(=O)(=O)NCCN(C)C)cc3[N+](=O)[O-])CC2)cc1	i	-0.08	i	i	i	i	·	·	·	·	·	·
Cc1onc(-c2ccccc2)c1C(=O)NC(=S)NNC(=O)c1ccncc1	i	-0.09	i	i	i	i	·	·	·	·	·	·
COc1cccc(-c2cc(C(=O)NC3CCCCC3)no2)c1	i	-1.1	i	i	i	i	·	·	·	·	·	·
O=C(NCCCN1CCOCC1)C1Nc2ccc(OC(F)(F)F)cc2C2C=CCC12 (stereo not drawn)	i	0.7	i	i	-9.7*	i	i	i	i	i	i	i
N/C(=N\OC(=O)c1ccco1)c1cccc([N+](=O)[O-])c1	i	0.94	i	i	-5.3*	i	i	i	i	i	i	i
CCCCn1c(N)c(N(CCOC)C(=O)COC(=O)C(C)(C)Oc2ccc(Cl)cc2)c(=O)[nH]c1=O	i	-0.96	i	i	i	i	·	·	·	·	·	·
Cc1nc(N2CCN(Cc3ccc4c(c3)OCO4)CC2)nc2c1C(=O)CC(c1ccco1)C2 (stereo not drawn)	i	1.8	i	i	i	i	·	·	·	·	·	·
Cc1c(O)c(CN(C)C)cc2c1oc(=O)c1ccccc12	i	0.11	i	i	-5.2*	i	-126%*	i	-28%*	i	i	i
c1ccc2c(N3CCCCC3)nc(N3CCCC3)nc2c1	i	-1.6	i	i	i	i	·	·	·	·	·	·
